{
  "source": "paper PMC6415968",
  "about": "(Organic letters, 2018)",
  "key": {"[1]": {"molecular_target": "T1, ERβ (Homo sapiens, UniProt Q92731)", "T1 sequence (Q92731 whole entry)": "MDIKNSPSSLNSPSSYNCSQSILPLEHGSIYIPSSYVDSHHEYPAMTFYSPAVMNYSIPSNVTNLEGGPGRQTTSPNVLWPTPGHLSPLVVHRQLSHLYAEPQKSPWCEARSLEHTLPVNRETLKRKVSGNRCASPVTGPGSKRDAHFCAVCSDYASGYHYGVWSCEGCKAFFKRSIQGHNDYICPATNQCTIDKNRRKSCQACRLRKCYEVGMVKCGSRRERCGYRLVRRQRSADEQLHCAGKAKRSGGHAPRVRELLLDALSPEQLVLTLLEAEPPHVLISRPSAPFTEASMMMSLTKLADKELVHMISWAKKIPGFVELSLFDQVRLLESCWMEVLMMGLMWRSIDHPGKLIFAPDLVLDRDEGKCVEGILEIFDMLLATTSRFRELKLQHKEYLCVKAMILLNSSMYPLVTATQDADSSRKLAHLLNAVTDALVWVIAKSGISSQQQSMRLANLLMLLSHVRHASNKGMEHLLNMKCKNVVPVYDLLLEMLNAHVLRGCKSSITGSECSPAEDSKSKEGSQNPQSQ", "settings": "ref HsiehRW; RajanSS; SharmaSK; GreeneGL Steroids, 2008, 73, 59–68; cited from earlier work"}, "[2]": {"tested_on": "panel of 468 kinases", "experiment": "KINOMEscan panel of 468 kinases", "assay_type": "binding", "settings": "kinases bound divided by distinct kinases tested"}, "[3]": {"molecular_target": "DYRK1A (Homo sapiens, UniProt Q13627)", "experiment": "Kd determination DYRK1A", "assay_type": "binding"}, "[4]": {"molecular_target": "T2, ERα (Homo sapiens, UniProt P03372)", "T2 sequence (P03372 1-595)": "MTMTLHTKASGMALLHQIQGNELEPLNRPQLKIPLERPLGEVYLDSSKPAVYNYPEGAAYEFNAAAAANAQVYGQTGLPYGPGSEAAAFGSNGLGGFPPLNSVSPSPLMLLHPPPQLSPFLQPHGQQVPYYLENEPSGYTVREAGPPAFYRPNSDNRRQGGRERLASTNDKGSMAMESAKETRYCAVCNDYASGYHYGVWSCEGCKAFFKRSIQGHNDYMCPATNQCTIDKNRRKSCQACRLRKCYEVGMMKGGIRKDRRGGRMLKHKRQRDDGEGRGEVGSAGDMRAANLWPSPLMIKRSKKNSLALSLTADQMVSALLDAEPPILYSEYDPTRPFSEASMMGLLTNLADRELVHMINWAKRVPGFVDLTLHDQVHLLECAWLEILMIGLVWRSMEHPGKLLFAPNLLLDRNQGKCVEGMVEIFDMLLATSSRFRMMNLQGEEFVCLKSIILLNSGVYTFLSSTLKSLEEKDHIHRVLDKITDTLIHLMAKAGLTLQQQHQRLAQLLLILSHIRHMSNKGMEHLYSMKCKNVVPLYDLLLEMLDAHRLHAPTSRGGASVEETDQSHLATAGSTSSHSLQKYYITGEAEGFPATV", "experiment": "estrogen receptor α agonist assay", "assay_type": "cell-based", "settings": "estrogen receptor agonism"}, "[5]": {"molecular_target": "T1, ERβ", "experiment": "estrogen receptor β agonist assay", "assay_type": "cell-based"}, "[6]": {"tested_on": "CLK1,2,4", "experiment": "established model for inhibition of CLK1,2,4 in cells", "assay_type": "cell-based"}, "[7]": {"molecular_target": "CLK2 (Homo sapiens, UniProt P49760)", "sequence (P49760 whole entry)": "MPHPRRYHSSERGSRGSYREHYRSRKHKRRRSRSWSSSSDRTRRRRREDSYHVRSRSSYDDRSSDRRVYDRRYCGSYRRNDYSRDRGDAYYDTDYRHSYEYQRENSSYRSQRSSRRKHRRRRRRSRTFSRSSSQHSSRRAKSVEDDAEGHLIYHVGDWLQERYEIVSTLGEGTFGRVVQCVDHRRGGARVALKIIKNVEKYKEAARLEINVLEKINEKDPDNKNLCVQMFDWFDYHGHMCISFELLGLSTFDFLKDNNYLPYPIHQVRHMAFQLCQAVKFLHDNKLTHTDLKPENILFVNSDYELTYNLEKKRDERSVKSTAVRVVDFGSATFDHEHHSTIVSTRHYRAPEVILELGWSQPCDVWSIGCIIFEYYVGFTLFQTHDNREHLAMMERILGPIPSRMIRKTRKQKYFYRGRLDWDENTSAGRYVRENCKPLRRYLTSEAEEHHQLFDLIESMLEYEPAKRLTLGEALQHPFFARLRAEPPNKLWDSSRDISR", "experiment": "Kd determination CLK2", "assay_type": "binding"}, "[8]": {"molecular_target": "T2, ERα", "experiment": "estrogen receptor α antagonist assay", "assay_type": "cell-based", "settings": "concentrations up to 10 μM"}, "[9]": {"molecular_target": "T1, ERβ", "experiment": "estrogen receptor β antagonist assay", "assay_type": "cell-based", "settings": "concentrations up to 10 μM"}, "[10]": {"molecular_target": "CLK1 (Homo sapiens, UniProt P49759)", "sequence (P49759 whole entry)": "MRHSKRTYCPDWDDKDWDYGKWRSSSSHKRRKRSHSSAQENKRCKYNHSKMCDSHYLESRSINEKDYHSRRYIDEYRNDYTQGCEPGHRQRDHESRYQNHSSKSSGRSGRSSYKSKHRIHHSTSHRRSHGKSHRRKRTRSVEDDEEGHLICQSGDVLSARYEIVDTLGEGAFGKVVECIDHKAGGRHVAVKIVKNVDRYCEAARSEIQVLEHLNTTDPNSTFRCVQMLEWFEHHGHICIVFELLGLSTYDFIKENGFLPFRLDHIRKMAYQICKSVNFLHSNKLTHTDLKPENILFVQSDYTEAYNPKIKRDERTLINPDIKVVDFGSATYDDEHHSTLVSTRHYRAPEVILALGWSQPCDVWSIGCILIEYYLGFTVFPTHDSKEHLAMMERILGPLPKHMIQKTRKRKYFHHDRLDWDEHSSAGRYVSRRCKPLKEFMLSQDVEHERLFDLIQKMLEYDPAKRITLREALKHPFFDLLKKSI", "experiment": "Kd determination CLK1", "assay_type": "binding"}, "[11]": {"molecular_target": "cdc-2-like kinase CLK4 (Homo sapiens, UniProt Q9HAZ1)", "sequence (Q9HAZ1 whole entry)": "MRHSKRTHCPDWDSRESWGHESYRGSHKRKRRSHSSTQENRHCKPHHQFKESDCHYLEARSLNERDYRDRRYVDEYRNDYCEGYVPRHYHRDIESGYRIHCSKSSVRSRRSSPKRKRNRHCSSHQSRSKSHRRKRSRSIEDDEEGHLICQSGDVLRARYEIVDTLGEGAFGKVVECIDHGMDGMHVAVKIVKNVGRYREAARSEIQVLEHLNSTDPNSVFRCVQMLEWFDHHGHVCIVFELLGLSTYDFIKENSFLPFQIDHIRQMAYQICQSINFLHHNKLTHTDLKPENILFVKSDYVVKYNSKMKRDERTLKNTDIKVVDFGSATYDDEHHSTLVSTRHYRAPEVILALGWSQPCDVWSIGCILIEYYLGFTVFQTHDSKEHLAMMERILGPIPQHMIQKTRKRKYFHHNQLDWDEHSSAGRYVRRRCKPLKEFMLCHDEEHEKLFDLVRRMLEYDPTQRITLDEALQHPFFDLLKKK", "experiment": "Kd determination CLK4", "assay_type": "binding"}, "[12]": {"tested_on": "12 human primary cell-based systems", "experiment": "BioMAP Diversity PLUS panel", "settings": "comparison with reference database of >4,000 agents"}, "[13]": {"tested_on": "MDA-MB-231 human breast cancer cells", "experiment": "growth inhibition assay, MDA-MB-231", "assay_type": "cell-based", "method_in_brief": "(§1)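 Simple growth-inhibition assay in two human cancer lines, MDA-MB-231 (breast) and AsPC-1 (pancreatic), run without a particular target in mind. Cells exposed to a range of test compound concentrations, highest 40 μM. GI50 (μM) read.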"}, "[14]": {"tested_on": "AsPC-1 human tumor cell line (pancreatic cancer)", "experiment": "growth inhibition assay, AsPC-1", "assay_type": "cell-based", "settings": "ASPC1", "method_in_brief": "as §1"}, "[15]": {"tested_on": "cells (mitosis)", "experiment": "mitotic arrest in cells", "assay_type": "cell-based"}},
  "note": "Several values for one entry are separate records, joined by “and”; a condition that tells them apart may be missing. Equal values may be shown once. Entries after “also recorded” stand apart in the source; their conditions may differ.",
  "data": [
    {"smiles": "C[C@]12CCc3c(ccc4cc(O)ccc34)[C@@H]1CC[C@@H]2O", "note": "[17-β-dihydroequilenin]", "values": [
      {"measurement": "shift in selectivity for agonism of ER-β", "setting": "[1]", "result": "related shift in selectivity for agonism of ER-β"}
    ]},
    {"smiles": "C[C@]12CCc3c(ccc4ccc(O)cc34)[C@@H]1C[C@@H](O)C2", "note": "[VII, estra-1,3,5(10),6,8-pentaene-2,16α-diol]", "values": [
      {"measurement": "S-score(35)", "setting": "[2]", "result": 0.03},
      {"measurement": "Kd", "setting": "[3]", "result": 2, "unit": "µM"},
      {"measurement": "agonist potency order ERβ vs ERα", "setting": "[4]", "result": "potency for ERβ > ERα"},
      {"measurement": "EC50", "setting": "[5]", "result": 0.021, "unit": "µM"},
      {"measurement": "shift in selectivity favoring agonism of ERβ over ERα in comparison to 17-β-estradiol", "setting": "[5]; ERβ vs ERα, relative to 17-β-estradiol", "result": "~4", "unit": "fold"},
      {"measurement": "CLK inhibitory activity in cells", "setting": "[6]", "result": "no evidence of CLK inhibitory activity in cells"},
      {"measurement": "Kd", "setting": "[7]", "result": 2, "unit": "µM"},
      {"measurement": "antagonist activity at ERα", "setting": "[8]", "result": "not showing activity as an antagonist"},
      {"measurement": "antagonist activity at ERβ", "setting": "[9]", "result": "not showing activity as an antagonist"},
      {"measurement": "Kd", "setting": "[10]", "result": 1.4, "unit": "µM"},
      {"measurement": "Kd", "setting": "[11]", "result": 0.35, "unit": "µM"},
      {"measurement": "BioMAP phenotypic profile similarity to reference agents", "setting": "[12]", "result": "favorable comparison to both 17-β estradiol (a dual ERα and ERβ agonist) as well as 2-methoxyestradiol; also recorded: correlation with several microtubule targeting agents (combretastatin A4, 2-methoxyestradiol and paclitaxel); also recorded: related to the clinically relevant microtubule-targeting agent paclitaxel; also recorded: phenotypically related to paclitaxel"},
      {"measurement": "GI50", "setting": "[13]", "result": "~0.2", "unit": "µg/mL"},
      {"measurement": "GI50", "setting": "[14]", "result": "~0.5 µg/mL and 2 µM"},
      {"measurement": "mitotic arrest", "setting": "[15]", "result": "arrests cells in mitosis; also recorded: induces mitotic arrest in cells"}
    ]}
  ]
}
